The text below walks through data of ChEMBL document CHEMBL1221390, “Withaferin A, a cytotoxic steroid from Vassobia breviflora, induces apoptosis in human head and neck squamous cell carcinoma” (J Nat Prod, 2010).

Activity calls are given as the source filed them. No cut-off for these calls is given here.

A word on the IC50: it is the point on the concentration scale where inhibition reaches its midpoint. The low end stands for higher potency, the high end for lower potency.

The species named for test [1] is Homo sapiens. Description: Induction of apoptosis in human MDA1986 cells assessed as increase in late apoptotic cells at 5 uM after 24 hrs by FITC-conjugated annexin V and propidium iodide staining-based flow cytometry. The class given is functional, cell-based. The method in brief:
(§1)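 Cells given 5.0 μM for 24 h, harvested, and co-stained at 1×10⁶ cells/mL with annexin V-FITC and PI. Annexin binding buffer added before flow cytometry. Annexin V only scored as early apoptosis, annexin V+PI as late apoptosis, PI only as necrosis. Triplicate; t-test.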

The target in test [2] is T1, Mitogen-activated protein kinase; ERK1/ERK2 (Homo sapiens) (UniProt P27361+P28482). Put plainly: Inhibition of ERK1/2 phosphorylation in human MDA1986 cells at 0.1 to 5 uM after 24 hrs by Western blot analysis. The test is classed as cell-based. A digest of the protocol:
(§2)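 Increasing concentrations for 24 h. NP-40 lysates (with NaF and orthovanadate) cleared at 14,000 × g, equal protein separated by SDS-PAGE and blotted. Probed for phospho-Akt (Ser473), total Akt, phospho-ERK1/2 and total ERK; β-actin loading control. Primary antibody overnight at 4 °C, HRP secondary 1 h.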
A general note: A western blot detects proteins with antibodies after separation by electrophoresis.

For test [3], the target named is T1, Mitogen-activated protein kinase; ERK1/ERK2 (Homo sapiens). Description: Inhibition of ERK1/2 phosphorylation in human UM-SCC2 cells assessed as effect on total protein level at 0.1 to 5 uM after 24 hrs by Western blot analysis. The test is classed as cell-based. The method in brief: as §2
The nature of test [4]: Cytotoxicity against human UM-SCC2 cells after 72 hrs by MTS assay. The test is classed as functional, cell-based. As to conditions: UM-SCC2, 72 h. A digest of the protocol:
(§3)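 Seeded at 2×10³ cells/well, left 24 h, then exposed to serial dilutions in medium (from DMSO stock; vehicle controls <0.1% DMSO v/v) for 72 h. MTS added, 3 h at 37 °C, 5% CO₂, absorbance 490 nm. Viability expressed relative to medium-only control; IC50 read from viability–concentration curves. Triplicate; cisplatin positive control.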
Background: Tetrazolium assays rely on reduction of a dye to a coloured formazan, in cell work by metabolically active cells.

Test [5] deals with UM-SCC2. Description: Induction of apoptosis in human UM-SCC2 cells assessed as increase in late non-viable necrotic cells at 5 uM after 24 hrs by FITC-conjugated annexin V and propidium iodide staining-based flow cytometry. The class given is functional, cell-based. A digest of the protocol: as §1
A general note: A flow cytometer gives signals particle by particle.

For test [6], the species on record is Homo sapiens. Description: Induction of apoptosis in human MDA1986 cells assessed as induction of PRAP cleavage at 1 to 6 uM after 24 hrs by Western blot analysis. The test is classed as functional, cell-based. The method in brief: (§4)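 Cells exposed to increasing concentrations for 24 h, lysed in NP-40/Tris pH 7.5 buffer with protease inhibitors, NaF and orthovanadate. Equal protein run on SDS-PAGE, transferred to nitrocellulose. Probed overnight at 4 °C for uncleaved caspase 3 (pro-form) and uncleaved/cleaved PARP; HRP secondary 1 h at room temperature.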

Test [7] concerns the target RAC-alpha serine/threonine-protein kinase (Homo sapiens) (UniProt P31749). Description: Inhibition of Akt phosphorylation in human JHU011 cells after 24 hrs by Western blot analysis. The test is classed as cell-based. The method in brief: as §2
For another test, the system named is JMAR. Description: Induction of apoptosis in human JMAR cells assessed as increase in early apoptotic cells at 5 uM after 24 hrs by FITC-conjugated annexin V and propidium iodide staining-based flow cytometry. The test is classed as functional, cell-based. A digest of the protocol: as §1
Another test relates to JHU011. Description: Induction of apoptosis in human JHU011 cells assessed as decrease in procaspase-3 level at 1 to 6 uM after 24 hrs by Western blot analysis. The class given is functional, cell-based. The method in brief: as §4
Test [8] is described as follows: Induction of apoptosis in human JHU011 cells assessed as early apoptotic cells at 5 uM after 24 hrs by FITC-conjugated annexin V and propidium iodide staining-based flow cytometry. The class given is functional. A digest of the protocol: as §1
Test [9] relates to UM-SCC2. Description: Induction of apoptosis in human UM-SCC2 cells assessed as induction of PRAP cleavage after 24 hrs by Western blot analysis. The class given is functional, cell-based. The method in brief:
as §4

The target of test [10] is T1, Mitogen-activated protein kinase; ERK1/ERK2 (Homo sapiens). Description: Inhibition of ERK1/2 phosphorylation in human UM-SCC2 cells at 0.1 to 5 uM after 24 hrs by Western blot analysis. The class given is cell-based. A digest of the protocol:
as §2

Test [11] shares this target. Put plainly: Inhibition of ERK1/2 phosphorylation in human JHU011 cells assessed as effect on total protein level at 0.1 to 5 uM after 24 hrs by Western blot analysis. The test is classed as cell-based. The method in brief: as §2
A short description of test [12]: Cytotoxicity against human JHU011 cells after 72 hrs by MTS assay. The test is classed as functional, cell-based. The following applies: JHU011, 72 h. A digest of the protocol:
as §3

A short description of test [13]: Induction of cell cycle arrest in human JMAR cells assessed as accumulation at subG0 phase at 3 uM after 24 hrs by flow cytometry. The class given is functional. The method in brief: (§5)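 Treated 24 h with 3.0 μM or DMSO vehicle. Cells trypsinized; 1×10⁶ washed in 0.9% NaCl and fixed 30 min at room temperature in cold 70% ethanol/0.9% NaCl. Stained with PI (50 μg/mL in PBS) 30 min, then DNase-free RNase (1 mg/mL) 30 min. Phase distribution (sub-G0, G0/G1, S, G2/M) by flow cytometry.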

A short description of test [14]: Cytotoxicity against human JMAR cells after 72 hrs by MTS assay. The class given is functional, cell-based. The method in brief:
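Cells seeded at 2×10³ per well, grown 24 h, then given serial concentrations (DMSO stock diluted in medium; vehicle controls <0.1% v/v DMSO) for 72 h. MTS added, 3 h at 37 °C, 5% CO₂, absorbance at 490 nm. Viability as fraction of medium-only control; IC50 from viability–concentration curves; triplicate, means of three independent experiments. Cisplatin positive control.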

The nature of test [15]: Induction of cell cycle arrest in human MDA1986 cells assessed as accumulation at subG0 phase at 3 uM after 24 hrs by flow cytometry. The class given is functional. The method in brief:
as §5

Test [16] deals with RAC-alpha serine/threonine-protein kinase (Homo sapiens) (UniProt P31749). Put plainly: Inhibition of Akt phosphorylation in human MDA1986 cells after 24 hrs by Western blot analysis. The class given is cell-based. The method in brief:
as §2

For test [17] the target is unchanged. Put plainly: Inhibition of Akt in human MDA1986 cells assessed as highest required for enzyme activity after 24 hrs by Western blot analysis. The class given is cell-based. The method in brief: as §2
For test [18], the target named is T1, Mitogen-activated protein kinase; ERK1/ERK2 (Homo sapiens). Description: Inhibition of ERK1/2 phosphorylation in human JHU011 cells at 0.1 to 5 uM after 24 hrs by Western blot analysis. The test is classed as cell-based. The method in brief:
as §2

In test [19] the target is RAC-alpha serine/threonine-protein kinase (Homo sapiens) (UniProt P31749). Description: Inhibition of Akt in human JHU011 cells assessed as decrease in total protein level at 0.1 to 5 uM after 24 hrs by Western blot analysis. The test is classed as cell-based. A digest of the protocol: as §2
Sequence of RAC-alpha serine/threonine-protein kinase (Homo sapiens) (P31749 whole entry): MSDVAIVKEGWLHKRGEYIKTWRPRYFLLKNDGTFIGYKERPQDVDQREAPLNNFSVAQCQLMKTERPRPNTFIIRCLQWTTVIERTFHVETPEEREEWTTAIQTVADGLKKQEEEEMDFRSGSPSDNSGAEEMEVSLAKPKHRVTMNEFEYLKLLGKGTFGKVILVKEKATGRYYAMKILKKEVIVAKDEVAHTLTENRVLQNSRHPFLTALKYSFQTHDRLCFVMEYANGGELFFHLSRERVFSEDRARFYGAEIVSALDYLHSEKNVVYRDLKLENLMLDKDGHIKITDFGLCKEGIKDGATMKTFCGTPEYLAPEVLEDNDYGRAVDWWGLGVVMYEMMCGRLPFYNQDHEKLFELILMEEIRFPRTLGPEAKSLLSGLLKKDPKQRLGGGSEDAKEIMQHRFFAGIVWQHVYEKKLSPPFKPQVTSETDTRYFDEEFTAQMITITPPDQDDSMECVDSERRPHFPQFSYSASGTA
Test [20] is filed under the species Homo sapiens. Put plainly: Induction of apoptosis in human MDA1986 cells assessed as increase in early apoptotic cells at 5 uM after 24 hrs by FITC-conjugated annexin V and propidium iodide staining-based flow cytometry. The class given is functional, cell-based. A digest of the protocol:
as §1

Test [21] deals with T1, Mitogen-activated protein kinase; ERK1/ERK2 (Homo sapiens). Description: Inhibition of ERK1/2 phosphorylation in human JMAR cells at 0.1 to 5 uM after 24 hrs by Western blot analysis. The test is classed as cell-based. A digest of the protocol:
as §2

T1 sequence (P27361 whole entry, looked up): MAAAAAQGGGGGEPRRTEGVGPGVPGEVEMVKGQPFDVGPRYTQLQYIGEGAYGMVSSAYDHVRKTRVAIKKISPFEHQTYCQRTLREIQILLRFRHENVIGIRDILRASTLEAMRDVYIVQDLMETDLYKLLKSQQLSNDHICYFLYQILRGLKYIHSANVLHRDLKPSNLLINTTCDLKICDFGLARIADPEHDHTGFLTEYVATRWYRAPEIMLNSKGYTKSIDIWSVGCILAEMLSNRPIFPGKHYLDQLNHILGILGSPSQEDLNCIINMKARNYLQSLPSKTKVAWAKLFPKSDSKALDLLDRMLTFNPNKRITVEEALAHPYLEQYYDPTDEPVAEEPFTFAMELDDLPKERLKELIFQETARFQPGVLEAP
T1 sequence (P28482 whole entry, looked up): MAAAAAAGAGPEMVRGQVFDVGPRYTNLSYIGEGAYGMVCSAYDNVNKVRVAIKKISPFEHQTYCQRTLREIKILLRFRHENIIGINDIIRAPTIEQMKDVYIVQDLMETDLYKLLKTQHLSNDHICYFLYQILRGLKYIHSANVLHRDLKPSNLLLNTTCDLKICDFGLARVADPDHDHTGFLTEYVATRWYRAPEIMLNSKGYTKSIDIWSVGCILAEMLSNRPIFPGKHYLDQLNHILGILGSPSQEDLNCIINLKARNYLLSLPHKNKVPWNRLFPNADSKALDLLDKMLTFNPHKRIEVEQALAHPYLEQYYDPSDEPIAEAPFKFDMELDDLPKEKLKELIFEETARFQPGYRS

With `CC1=C(CO)C(=O)O[C@@H]([C@@H](C)[C@H]2CC[C@H]3[C@@H]4C[C@H]5O[C@]56[C@@H](O)C=CC(=O)[C@]6(C)[C@H]4CC[C@]23C)C1` [WITHAFERIN A], the outcome in the test filed under Homo sapiens [1] and in the test filed under Homo sapiens [20] was inactive. For the same compound, the inhibition entry in [2], in test [3], in test [11], in test [18] and in test [21] was “inactive” each time. Besides, the half-maximal inhibitory concentration (IC50) in test [4] turned out to be 500 nM; in test [12], 2200 nM; in test [14] it was 2000 nM. Also, the outcome in the test with UM-SCC2 [5], in the test listed under Homo sapiens [6], in the test on JMAR and in the test on JHU011 was Active. The inhibition result in [7] and in [16] was “Dose-dependent effect” in each case. In addition, the Activity in test [8] was 14.8%; in the test with UM-SCC2 [9], “Dose-dependent effect”; in [13], 12%; in [15] it was 8%; in test [17], 2.5 µM. Moreover, the inhibition result in test [10] and in test [19] was “Active” in each case.
